Source: PubChem BioAssay (several laboratories)
Rows were chosen to be rich in hits. Some 5.4% of all compounds tested hit in one or more screens of this group.
HePTP inh: inhibitors of human HePTP phosphatase, primary screen, biochemical, absorbance, leukemia target; hit rate 0.64% among 110,000; recombinant HePTP phosphatase activity, OD absorbance; inhibition, % at 20 µM; in the data active = inhibition above about 50%;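 note: plate controls were vehicle for no effect and reference inhibitor for full effect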
PLAP activator: PLAP enzyme activators, biochemical, luminescence, HTS | AID 696, 2007 | Alkaline phosphatase, placental type (Homo sapiens), P05187 | purified PLAP enzyme, luminescent substrate read-out; active compounds read high | activation fold at 20 µM | hit rate 1.2% among 96,000; in the data active = activation fold above about 2
Target sequence (P05187 whole entry, looked up): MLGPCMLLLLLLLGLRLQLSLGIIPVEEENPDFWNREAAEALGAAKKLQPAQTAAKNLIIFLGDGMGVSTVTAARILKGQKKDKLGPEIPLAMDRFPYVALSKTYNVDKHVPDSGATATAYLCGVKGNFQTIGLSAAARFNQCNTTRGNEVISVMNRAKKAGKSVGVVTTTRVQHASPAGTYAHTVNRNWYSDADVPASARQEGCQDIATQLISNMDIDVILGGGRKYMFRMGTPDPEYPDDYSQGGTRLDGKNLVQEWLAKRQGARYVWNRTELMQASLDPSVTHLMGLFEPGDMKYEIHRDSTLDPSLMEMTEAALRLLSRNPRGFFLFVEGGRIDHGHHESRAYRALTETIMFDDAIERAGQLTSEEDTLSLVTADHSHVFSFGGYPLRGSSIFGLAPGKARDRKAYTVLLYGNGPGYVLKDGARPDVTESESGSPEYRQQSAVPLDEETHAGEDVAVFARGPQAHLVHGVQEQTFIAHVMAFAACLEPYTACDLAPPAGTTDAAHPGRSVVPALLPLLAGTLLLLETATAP
PostGolgi yeast: phenotypic screen on post-Golgi transport, primary screen. post-Golgi transport phenotypic cell assay. inhibition, % at 10 µM. hit rate 0.9% among 98,000;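 note: yeast cells grown in 1536-well plates; yeast grown about 18 h at 30C before absorbance read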
E coli WT exp: growth inhibitors of wild-type E. coli, primary screen, strain BW25113, expanded library, OD600. hit rate 0.15% among 98,000. AID 710, 2007. OD600 absorbance. growth inhibition, % at 100 µM;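 active = growth inhibition above about 50% at one test dose, limit read from the data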;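 note: growth measured after 20 h incubation at 37 °C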
Ecoli tolC: growth inhibitors of E. coli tolC mutant, primary screen, strain BW25113 ΔtolC::kan, 384-well | AID 573, 2007 | growth inhibition, % at 10 µM (by protocol) | OD615 | hit rate 2.2% among 65,000;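 active = growth inhibition at or above a cutoff equal to the mean over every tested compound plus 3 SD, cut at about 60% in these data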;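 note: growth measured after 20 h incubation at 37 °C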
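Test system – E. coli BW25113 ΔtolC::kan, tolC deletion mutant strain · Detection – OD at 615 nm · Buffer or medium – LB with kanamycin 50 µg/mL · Times – 20 h compound exposure of bacteria at 37 °C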
PostGolgi ctrl: growth inhibition of yeast control strain, primary screen, counter-screen for post-Golgi transport modulator project; efflux-deficient yeast background strain, growth absorbance A615, 16 h; inhibition, % at 10 µM; hit rate 5% among 98,000; AID 738, 2007
* hit, by the source's call. Cut-off read from the data, not from the text of the source, unless noted: active = inhibition above about 30%; inactive = the rest.

What do the screens show for `Cc1cc(-n2c(C)cc(C=O)c2C)ccc1Br`?
HePTP inh: 7.0

Results for Cc1cccc(OCC(=O)Nc2cccc(C(F)(F)F)c2)c1 ?
HePTP inh: 6.4

How did c1ccc(Nc2nc(N3CCCCC3)nc(N3CCCCC3)n2)cc1 do in these assays?
PLAP activator: 0.7; PostGolgi yeast: -3.8; E coli WT exp: -19.0; PostGolgi ctrl: 52.6*

How did O=C(c1ccc(Cn2cc(Br)cn2)o1)N1N=C(C(F)F)CC1(O)C(F)F (stereo not given) do in these assays?
PLAP activator: 2*; PostGolgi yeast: 21.2; E coli WT exp: 2.0; PostGolgi ctrl: 14.9

Results for COc1ccc(-c2noc(-c3ccc(-c4ccccc4)cc3)n2)cc1 ?
HePTP inh: -10.5

What do the screens show for `CCSc1nnc(NC(=O)c2cc(C)oc2C)s1`?
HePTP inh: 7.0; PLAP activator: 0.9; PostGolgi yeast: 13.7; E coli WT exp: 1.0; Ecoli tolC: 54.4; PostGolgi ctrl: 8.6

Results for CCOC(=O)c1cc(CC)sc1NC(=O)CCC(=O)O ?
HePTP inh: 6.0; PLAP activator: 1.4; PostGolgi yeast: 5.3; E coli WT exp: -1.0; Ecoli tolC: 6.7; PostGolgi ctrl: 9.2

How did CCn1c2ccccc2c2cc(/C(C)=N/O)ccc21 do in these assays?
PLAP activator: 0.8; PostGolgi yeast: 3.8; E coli WT exp: 9.0; PostGolgi ctrl: 65.3*

How did COc1cc(C2C(C#N)=C(N)OC3=C2C(=O)CC(C)(C)C3)ccc1OC(=O)N1CCOCC1 (stereo not given) do in these assays?
HePTP inh: -5.7; PLAP activator: 1.3; PostGolgi yeast: 0.5; E coli WT exp: 2.0; Ecoli tolC: -8.4; PostGolgi ctrl: 32.9*

Results for Cc1c(C(=O)Nc2ccc(Cl)cc2)sc(N)c1C(=O)OC(C)C ?
HePTP inh: 3.7

How did COc1cc(C2NC(C(=O)O)CS2)ccc1OCc1ccccc1C#N (stereo not given) do in these assays?
HePTP inh: 5.7; PLAP activator: 2.1*; PostGolgi yeast: -7.8; E coli WT exp: 8.0; Ecoli tolC: -12.4; PostGolgi ctrl: 8.6

How did O=[N+]([O-])c1ccc(N2CCN(S(=O)(=O)c3ccccc3)CC2)cc1NC1CC1 do in these assays?
HePTP inh: -14.6

Results for O=C(O)CCN1C(=O)/C(=C/c2ccc(-c3ccc(Cl)cc3)o2)SC1=S ?
HePTP inh: 102.4*

Results for CC(C)n1c(N2CCN(CC(=O)NCc3cccs3)CC2)nc2ccccc21 ?
HePTP inh: 5.1; PLAP activator: 2*; PostGolgi yeast: 13.7; E coli WT exp: -4.0; Ecoli tolC: 5.3; PostGolgi ctrl: 4.2

What do the screens show for `CC(=O)Nc1ccc(N2CCCCC2)c(C(=O)Nc2cccc(C)c2)c1`?
PLAP activator: 1; PostGolgi yeast: -16.9; E coli WT exp: 3.0; PostGolgi ctrl: 31.2*

Results for COc1cc(OC)cc(C(=O)O/N=C2/C(=O)N(C)c3ccccc32)c1 ?
HePTP inh: 8.5

Results for O=C(NNc1ccccn1)C(=O)NNS(=O)(=O)c1ccc(Cl)cc1 ?
PLAP activator: 2.4*; PostGolgi yeast: 2.6; E coli WT exp: 23.0; PostGolgi ctrl: 31.3*

How did COc1ccc(C2=Nc3ccccc3NC(C)(c3ccc(OC)cc3OC)C2)c(OC)c1 (stereo not given) do in these assays?
HePTP inh: 5.9

What do the screens show for `CCOC(=O)c1ccccc1NC(=O)c1cc(Cl)ccc1[N+](=O)[O-]`?
HePTP inh: -1.0

How did CCc1cccc(NC(=O)CS(=O)Cc2nc(-c3ccc(C)cc3)oc2C)c1 (stereo not given) do in these assays?
HePTP inh: -1.7; PLAP activator: 1.7; PostGolgi yeast: -10.0; E coli WT exp: -9.0; Ecoli tolC: 4.9; PostGolgi ctrl: 34.5*

What do the screens show for `Cc1cc(C)cc(OCCCOc2cccc3cccnc23)c1`?
PLAP activator: 1.1; PostGolgi yeast: -3.6; E coli WT exp: 2.0; PostGolgi ctrl: 62.4*

How did CCNC(=S)NNC(=O)c1cc(-c2ccccc2)nc2ccccc12 do in these assays?
HePTP inh: 9.1

Results for COc1ccc(-c2nc3c(c(=O)[nH]c(=O)n3Cc3ccccc3)n2C)cc1 ?
PLAP activator: 1.3; PostGolgi yeast: 4.5; E coli WT exp: 1.0; PostGolgi ctrl: 2.4

What do the screens show for `COc1ccc(NC(=O)C2CCCN(Cc3ccccc3)C2)cc1OCC(C)C` (stereo not given)?
HePTP inh: -0.6

How did Nc1ccc2nc(-c3ccccc3)sc2c1 do in these assays?
PLAP activator: 1.1; PostGolgi yeast: 2.6; E coli WT exp: 7.0; PostGolgi ctrl: 2.3

What do the screens show for `CCOC(=O)c1ccc(NC(=O)CCc2nc(-c3ccccc3Cl)no2)cc1`?
HePTP inh: 3.6; PLAP activator: 1.4; PostGolgi yeast: -2.9; E coli WT exp: 5.0; Ecoli tolC: 98.7*; PostGolgi ctrl: 17.3

Results for CCOc1cccc(-c2cc(C(=O)N3CCN(c4ccccc4OCC)CC3)c3ccccc3n2)c1 ?
HePTP inh: 6.8

How did CC(C)CCn1cnc2c(cnn2-c2ccc(Cl)cc2)c1=O do in these assays?
HePTP inh: 12.0; PLAP activator: 0.9; PostGolgi yeast: -4.5; E coli WT exp: 1.0; Ecoli tolC: -3.2; PostGolgi ctrl: 3.4

Results for O=C(Nc1cccc2ccccc12)c1ccc(Br)o1 ?
HePTP inh: 9.4; PLAP activator: 0.8; PostGolgi yeast: -11.0; E coli WT exp: -2.0; Ecoli tolC: 14.9; PostGolgi ctrl: 0.6

What do the screens show for `COCCn1c(SCc2nc3sc(C(=O)OC)c(C)c3c(=O)[nH]2)nc2ccccc21`?
HePTP inh: 4.3; PLAP activator: 1.1; PostGolgi yeast: 0.9; E coli WT exp: 1.0; Ecoli tolC: 0.7; PostGolgi ctrl: 26.8

What do the screens show for `CC(C)OCCCNc1ncnc2c1[nH]c1ccccc12`?
HePTP inh: 7.5; PLAP activator: 0.9; PostGolgi yeast: 17.1; E coli WT exp: 16.0; Ecoli tolC: 100.0*; PostGolgi ctrl: 6.9

Results for COC(=O)c1ccccc1S(=O)(=O)N(CCCO)Cc1cc2c(C)ccc(C)c2[nH]c1=O ?
HePTP inh: 3.7; PLAP activator: 1.5; PostGolgi yeast: 9.8; E coli WT exp: -3.0; Ecoli tolC: 4.7; PostGolgi ctrl: 36.5*

Results for Fc1ccc(N2CCN(C(c3cccs3)c3nnnn3C3CCCC3)CC2)cc1 (stereo not given) ?
HePTP inh: 6.0; PLAP activator: 1.4; PostGolgi yeast: 10.9; E coli WT exp: -20.0; Ecoli tolC: 3.0; PostGolgi ctrl: 35.7*

How did O=C(Nc1ccc(S(=O)(=O)Nc2cnc3ccccc3n2)cc1)c1cc(Cl)ccc1[N+](=O)[O-] do in these assays?
HePTP inh: -9.8

What do the screens show for `O=C(CSc1n[nH]c(-c2ccc(S(=O)(=O)NC3CCCCC3)cc2)n1)N1CCCC1`?
HePTP inh: 9.2; PLAP activator: 1.4; PostGolgi yeast: 4.9; E coli WT exp: 4.0; Ecoli tolC: 21.7; PostGolgi ctrl: 32.0*

How did CCOC(=O)C1CCN(c2nc3cc(OC)ccc3cc2C#N)CC1 do in these assays?
HePTP inh: 7.1; PLAP activator: 1.5; PostGolgi yeast: 2.8; E coli WT exp: -8.0; Ecoli tolC: 74.6*; PostGolgi ctrl: 15.6
